L major viab: inhibitors of Leishmania major promastigote growth; AID 1063; Leishmania major promastigotes, resazurin fluorescence viability; inhibition, % at 10 µM; 200,000 tested, 9% active; in the data active = inhibition above about 50%;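 also: promastigotes grown with compound for 44 hours at 28 °C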
T cruzi inh: blocks replication of Trypanosoma cruzi | T. cruzi beta-gal in NIH3T3, luminescence, 90 h | inhibition, % (concentration not given with the values) | 300,000 tested, 1.4% active;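 active = mean inhibition across valid replicates above about 55%, limit read from the data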;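 also: signal also drops with host cell toxicity which is not excluded here; 0% = plate median of DMSO wells and 100% = zero luminescence signal; higher percent means less beta-gal luminescence so fewer parasites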
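Assay system: NIH/3T3 fibroblasts plus reporter T. cruzi. Amount: NIH/3T3 cells, 5,000 per well. Buffer or medium: DMEM, 2% fetal bovine serum. Doses: compound pinned at 50 nL/well, DMSO. Schedule: ≥90 h infection period, 3 h prior cell attachment. Signal: luminescent β-galactosidase signal after 60 min lysis. Read-out: parasite load inhibition, %.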
NALP3 yeast inh: inhibitors of NALP3 inflammasome in yeast; Yeast reconstituted NLRP3/ASC/caspase-1, beta-gal luminescence, 24 h; inhibition, % at 10 µM; 330,000 tested, 0.39% active;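 active = inhibition of 50% or more; inactive = inhibition below 50%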;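 also: plate controls were induced DMSO wells for no effect and uninduced yeast grown without galactose for full effect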
Calb FLC: affects C. albicans growth with fluconazole | C. albicans CaCi-2 + fluconazole, Alamar Blue growth, 48 h | growth inhibition, % (no concentration beside the values) | 300,000 tested, 0.57% active | AID 1979;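 active = growth inhibition above about 58% in most replicates, limit read from the data, passing the limit was not always enough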;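 also: all wells also contain fluconazole at 8 µg/ml as a sub-toxic cotreatment; 0% = median of DMSO wells and 100% = median of geldanamycin control wells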
PolyA inhibitor: inhibitors of polyadenylation in S. cerevisiae | S. cerevisiae SKY197-pL101 polyadenylation reporter, beta-gal luminescence; efflux-impaired pdr1/pdr3 knockout yeast; score 100 = 6 SD above DMSO | activity score, % at 12 µM | 300,000 tested, 0.02% active | AID 1875;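 active = lowest replicate activity score at least 50, where 100 means six control SD above control mean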;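 also: yeast exposed to compound for 9 h at 30 °C; higher score means more reporter readthrough which indicates perturbed polyadenylation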
NALP1 inh: inhibitors of NALP1 inflammasome in yeast; S. cerevisiae NALP1/ASC/caspase-1 growth, X-gal OD620, 72 h; inhibition, % at 10 µM; 280,000 tested, 0.61% active; in the data active = inhibition mostly above about 24%, no sharp cut-off; inactive = mostly below about 32%
Starred values were filed as active, the others as inactive. This is one part of a sample in which hits are shown more often than they occur.

Screening CC(=O)NC(c1ccc(C(C)C)cc1)c1ccc2cccnc2c1O (stereo unspecified) returned T cruzi inh 56.2*, NALP3 yeast inh 18.3, Calb FLC 0.5, PolyA inhibitor 6.5 and NALP1 inh -12.4.
`Cc1ccc(CNc2ccc(O)cc2)cc1` gave L major viab 98.8*, T cruzi inh -5.8, NALP3 yeast inh -7.8, Calb FLC -1.8, PolyA inhibitor 5.5 and NALP1 inh 4.5.
For CCCn1c(=O)c2ccccc2n2c(SCC(=O)c3ccc(F)cc3)nnc12 the results were NALP1 inh 41.7*.
COc1ccc(C(c2c(O)ccc3ccccc23)N2CCOCC2)c(OC)c1 (stereo unspecified) was read as L major viab 59.8*, T cruzi inh 47.6, NALP3 yeast inh 46.5, Calb FLC 87.4*, PolyA inhibitor 11.3 and NALP1 inh -23.7.
`O=C(CSc1nccc(=O)[nH]1)NN(c1ccccc1)c1ccccc1` gave L major viab -3.3, T cruzi inh -12.0, NALP3 yeast inh -10.6, Calb FLC 33.5, PolyA inhibitor -25.2 and NALP1 inh 18.7.
For O=C(CCN1CCN(CCO)CC1)Nc1ccc(OCc2ccccc2)cc1 the results were L major viab 61.1*, T cruzi inh 6.6, NALP3 yeast inh 1.9, Calb FLC 16.8, PolyA inhibitor 23.1 and NALP1 inh 29.3.
For CN1C(c2ccccc2)CC(=NO)CC1c1ccccc1 (stereo unspecified) the results were T cruzi inh -5.2, NALP3 yeast inh 16.5, Calb FLC -10.3, PolyA inhibitor 8.3 and NALP1 inh -0.4.
For Cc1ccc(OCCCN2CCOCC2)c([N+](=O)[O-])c1 the results were L major viab 88.5*, T cruzi inh -22.7, NALP3 yeast inh 16.8, Calb FLC -2.6, PolyA inhibitor -4.3 and NALP1 inh 43.0.
For CC1CCCC(C)N1C(=O)c1cc2ncc(CCCl)cn2n1 (stereo unspecified) the results were L major viab -8.9, T cruzi inh -11.4, NALP3 yeast inh -3.8, Calb FLC -4.8, PolyA inhibitor 38.2 and NALP1 inh 17.9.
For CCc1noc(C)c1C(=O)NCCN1C(=O)S/C(=C\c2ccc(OC)cc2)C1=O the results were T cruzi inh 6.5, NALP3 yeast inh 22.1, Calb FLC -14.5 and PolyA inhibitor 14.0.
Nc1ccc(Nc2nc(-c3ccncc3)cs2)cc1 was read as L major viab 81.0*, T cruzi inh 3.6, NALP3 yeast inh 40.5, Calb FLC 6.4, PolyA inhibitor 4.3 and NALP1 inh 13.9.
COC(=O)C1=C(C)N=C2SC(C#N)=C(N)N2C1c1cc(OC)c(OC)c(OC)c1 (stereo unspecified) was read as L major viab -0.4, T cruzi inh -7.1, NALP3 yeast inh -0.1, Calb FLC 11.9, PolyA inhibitor -7.5 and NALP1 inh -19.8.
For O=C(c1ccccc1)N1CCN(C(=S)NCCc2ccccc2)CC1 the results were L major viab 53.0*, T cruzi inh -0.3, NALP3 yeast inh 4.9, Calb FLC -25.0, PolyA inhibitor 0.5 and NALP1 inh 26.7.
COc1ccccc1N1CCN(C2CCN(C(=O)COc3cccc(C)c3)CC2)CC1 was read as L major viab 55.9*, T cruzi inh 0.2, NALP3 yeast inh 2.2, Calb FLC -16.9, PolyA inhibitor -3.2 and NALP1 inh 37.7.
Screening COc1ccc(-c2nc3ccccn3c2NC2CCCCC2)cc1SC1CCCCC1 returned T cruzi inh 36.7, NALP3 yeast inh 32.7, Calb FLC 16.1 and PolyA inhibitor 0.4.
For O=C(CSc1nnc(C2CC2)n1-c1ccccc1)N1CCNC1=O the results were NALP3 yeast inh 9.3.
O=C(Nc1ccccn1)C(F)(F)C(F)(F)C(F)(F)C(F)(F)C(=O)Nc1ccccn1 was read as L major viab 69.8*, T cruzi inh -12.5, NALP3 yeast inh 7.2, Calb FLC 17.8, PolyA inhibitor 6.4 and NALP1 inh 12.1.
CCN(CC)C(CNC(=O)c1cc(=O)[nH]c2ccccc12)c1ccccc1Cl (stereo unspecified) was read as T cruzi inh 11.3, NALP3 yeast inh 3.6, Calb FLC -2.6, PolyA inhibitor 9.6 and NALP1 inh 9.0.
CCCC(=O)Oc1ccc(C2NC(=O)c3ccccc3O2)cc1OC (stereo unspecified) was read as T cruzi inh 3.8, NALP3 yeast inh -20.6, Calb FLC -0.8, PolyA inhibitor -18.3 and NALP1 inh -15.1.
Screening Cc1nc2cc(-c3ccccc3)nn2c(C)c1CCC(=O)NCc1ccco1 returned L major viab 2.1, T cruzi inh -3.3, NALP3 yeast inh 13.0, Calb FLC -6.1, PolyA inhibitor 14.5 and NALP1 inh -14.8.
`Cc1ccc(C(=O)N(Cc2cccnc2)Cc2cc3cc(C)ccc3n3nnnc23)cc1` gave L major viab 96.1*, T cruzi inh 66.7*, NALP3 yeast inh 6.1, Calb FLC -12.7, PolyA inhibitor -5.2 and NALP1 inh 5.7.
`COc1ccc2c(C)nc(Nc3nc(C)cc(=O)[nH]3)nc2c1` gave L major viab 100.3*.
`COc1cccc(NC(=S)N2CCn3cccc3C2c2cccnc2)c1` (stereo unspecified) gave L major viab 88.0*, T cruzi inh 76.2*, NALP3 yeast inh -1.5, Calb FLC -3.0, PolyA inhibitor -14.2 and NALP1 inh -8.4.
`CCOc1cc(/C=C2/COc3ccccc3C2=O)ccc1OCC(=O)N(C)C` gave L major viab 100.4* and NALP1 inh -12.5.
`O=c1n(Cc2ccccc2Cl)c2sc3c(c2c2ncnn12)CCCC3` gave NALP1 inh -1.1.
For Cc1cc(C)c2nc(NC(=O)[C@@H](NC(=O)c3cccc(S(=O)(=O)N4CCOCC4)c3)C(C)C)sc2c1 the results were L major viab 96.7*, T cruzi inh 23.9, NALP3 yeast inh 0.4, Calb FLC 3.5, PolyA inhibitor 34.3 and NALP1 inh 0.1.
Screening CCc1nnc2n1N=C(c1ccc(Cl)cc1)CS2 returned T cruzi inh -10.8, NALP3 yeast inh 6.0, Calb FLC 6.2, PolyA inhibitor -2.6 and NALP1 inh 0.9.
`Cc1cccc(/C=N/NC(=O)c2cc(-c3cccnc3)nc3c2c(C)nn3-c2ccccc2)c1` gave L major viab 62.5*, T cruzi inh 26.9, NALP3 yeast inh 16.5, Calb FLC 12.4, PolyA inhibitor 32.2 and NALP1 inh 13.7.
`COC(=O)c1cc(OC)c(OC)cc1NC(=O)Cn1nnc(-c2ccccc2Cl)n1` gave L major viab -5.1, T cruzi inh 17.2, NALP3 yeast inh 9.7, Calb FLC 7.7, PolyA inhibitor -13.6 and NALP1 inh -0.6.
